{"source": "ChEMBL document CHEMBL1132288", "about": "“Synthesis and in vitro pharmacology of a series of new chiral histamine H3-receptor ligands: 2-(R and S)-Amino-3-(1H-imidazol-4(5)-yl)propyl ether derivatives” (J Med Chem, 1999)", "key": {"[1]": {"target": "Histamine H3 receptor (Rattus norvegicus) (UniProt Q9QYN8)", "sequence (Q9QYN8 whole entry)": "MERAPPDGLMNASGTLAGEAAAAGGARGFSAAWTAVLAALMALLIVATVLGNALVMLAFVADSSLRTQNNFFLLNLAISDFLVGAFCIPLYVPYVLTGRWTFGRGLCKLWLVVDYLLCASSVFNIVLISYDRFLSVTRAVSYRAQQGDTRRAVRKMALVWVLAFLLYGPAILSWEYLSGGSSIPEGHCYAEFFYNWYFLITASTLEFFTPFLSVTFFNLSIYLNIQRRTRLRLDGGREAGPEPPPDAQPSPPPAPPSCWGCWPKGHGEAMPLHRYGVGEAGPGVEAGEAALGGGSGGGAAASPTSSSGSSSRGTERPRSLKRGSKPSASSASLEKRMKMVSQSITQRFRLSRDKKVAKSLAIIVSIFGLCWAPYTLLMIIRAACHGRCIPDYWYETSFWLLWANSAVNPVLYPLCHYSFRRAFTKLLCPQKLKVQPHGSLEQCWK", "test": "Binding affinity for Histamine H3 receptor", "outline": "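Affinity for the H3 receptor measured in an in vitro binding assay by displacement of the radioligand [3H]R-(α)-methylhistamine.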"}, "Histamine H3 receptor": {"target": "Histamine H3 receptor (Rattus norvegicus, UniProt Q9QYN8)", "sequence (Q9QYN8 whole entry)": "as above", "test": "Binding affinity of compound against Histamine H3 receptor", "outline": "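Displacement of the radioligand [3H]R-(α)-methylhistamine from the histamine H3 receptor in an in vitro receptor binding assay.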"}, "[2]": {"target": "Histamine H3 receptor (Rattus norvegicus) (UniProt Q9QYN8)", "conditions": "filed as antagonist; 10e-5 M"}, "[3]": {"target": "Histamine H3 receptor (Rattus norvegicus) (UniProt Q9QYN8)", "conditions": "filed as antagonist, 10e-6 M"}, "[4]": {"target": "Histamine H3 receptor (Rattus norvegicus) (UniProt Q9QYN8)", "conditions": "Striatum; filed as antagonist; 10e-5 M"}, "[5]": {"target": "Histamine H3 receptor (Rattus norvegicus) (UniProt Q9QYN8)", "conditions": "Striatum, filed as antagonist, 10e-6 M"}, "[6]": {"target": "Histamine H3 receptor (Rattus norvegicus) (UniProt Q9QYN8)", "test": "Agonistic activity, Histamine H3 receptor dependent activation of G-proteins with GTP gamma-[35S] autoradiography of rat cortical tissue sections. at 10e-5 M conc; maximal response", "type": "functional", "conditions": "filed as agonist", "outline": "(§1)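 Rat brain tissue sections were incubated with the test compound at the stated concentrations together with GTPγ[35S], then washed and dried. Film autoradiograms were digitized and quantified against [14C] standards. Responses were read from cerebral cortex and striatum, four animals per region, with cerebellum (no H3 receptors) as a nonspecific-effect control.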"}, "[7]": {"target": "Histamine H3 receptor (Rattus norvegicus) (UniProt Q9QYN8)", "test": "Agonistic activity, Histamine H3 receptor dependent activation of G-proteins with GTP gamma-[35S] autoradiography of rat striatal tissue sections. at 10e-5 M conc.; maximal response", "type": "functional", "conditions": "filed as agonist", "outline": "as §1"}, "[8]": {"target": "Histamine H3 receptor (Rattus norvegicus) (UniProt Q9QYN8)", "conditions": "filed as antagonist"}, "[9]": {"target": "Histamine H3 receptor (Rattus norvegicus) (UniProt Q9QYN8)", "conditions": "filed as antagonist; 10e-6 M"}, "[10]": {"target": "Histamine H3 receptor (Rattus norvegicus) (UniProt Q9QYN8)", "conditions": "filed as antagonist", "remark": "listed apart in the source"}, "[11]": {"target": "Histamine H3 receptor (Rattus norvegicus) (UniProt Q9QYN8)", "conditions": "Striatum; filed as antagonist; 10e-6 M"}, "[12]": {"target": "Histamine H3 receptor (Rattus norvegicus) (UniProt Q9QYN8)", "test": "Agonistic activity, Histamine H3 receptor dependent activation of G-proteins with GTP gamma-[35S] autoradiography of rat cortical tissue sections. at 10e-5 M conc.; maximal response", "type": "functional", "conditions": "filed as agonist", "outline": "as §1"}, "[13]": {"target": "Histamine H3 receptor (Rattus norvegicus) (UniProt Q9QYN8)", "conditions": "filed as agonist; 10e-5 M"}, "[14]": {"target": "Histamine H3 receptor (Rattus norvegicus) (UniProt Q9QYN8)", "conditions": "filed as antagonist; 10e-6 M", "remark": "listed apart in the source"}, "[15]": {"target": "Histamine H3 receptor (Rattus norvegicus) (UniProt Q9QYN8)", "test": "Agonistic activity, H3-receptor dependent activation of G-proteins with GTP gamma-[35S] autoradiography of rat striatal tissue sections. at 10e-5 M conc.; maximal response", "type": "functional", "conditions": "filed as agonist", "outline": "as §1"}, "[16]": {"target": "Histamine H3 receptor (Rattus norvegicus) (UniProt Q9QYN8)", "test": "Agonistic activity, H3-receptor dependent activation of G-proteins with GTP gamma-[35S] autoradiography of rat cortical tissue sections. at 10e-5 M conc.; maximal response", "type": "functional", "conditions": "filed as agonist", "outline": "as §1"}, "[17]": {"target": "Histamine H3 receptor (Rattus norvegicus) (UniProt Q9QYN8)", "conditions": "filed as antagonist; 10e-5 M", "remark": "listed apart in the source"}, "[18]": {"target": "Histamine H3 receptor (Rattus norvegicus) (UniProt Q9QYN8)", "conditions": "Striatum; filed as antagonist; 10e-5 M", "remark": "listed apart in the source"}, "[19]": {"target": "Histamine H3 receptor (Rattus norvegicus) (UniProt Q9QYN8)", "test": "Agonistic activity, Histamine H3 receptor dependent activation of G-proteins with GTP gamma-[35S] autoradiography of rat striatal tissue sections. at 10e-5 M conc.; half-maximal response", "type": "functional", "conditions": "filed as partial agonist", "outline": "as §1"}, "[20]": {"target": "Histamine H3 receptor (Rattus norvegicus) (UniProt Q9QYN8)", "test": "Agonistic activity, Histamine H3 receptor dependent activation of G-proteins with GTP gamma-[35S] autoradiography of rat cortical tissue sections. at 10e-5 M conc.; half-maximal response", "type": "functional", "conditions": "filed as partial agonist", "outline": "as §1"}}}
{"smiles": "CC(C)(C)CCC#C[C@@H]1C[C@H]1c1c[nH]cn1", "note": "[CIPRALISANT]", "values": [{"measurement": "pD2", "setting": "[1]", "result": 8.5}, {"measurement": "Ki", "setting": "Histamine H3 receptor", "result": 0.126, "unit": "nM"}]}
{"smiles": "NCCc1c[nH]cn1.N[C@H](COCC1CCCCC1)Cc1c[nH]cn1", "values": [{"measurement": "Antagonist activity", "setting": "[2]", "result": "Antagonist"}, {"measurement": "Antagonist activity", "setting": "[3]", "result": "Antagonist"}, {"measurement": "Antagonist activity", "setting": "[4]", "result": "Antagonist"}, {"measurement": "Antagonist activity", "setting": "[5]", "result": "Antagonist"}]}
{"smiles": "N[C@@H](COCC1CCCCC1)Cc1c[nH]cn1", "values": [{"measurement": "Agonistic activity", "setting": "[6]", "result": "Agonist"}, {"measurement": "Agonistic activity", "setting": "[7]", "result": "Agonist"}]}
{"smiles": "N[C@H]1C[C@@H]1c1c[nH]cn1", "note": "[VUF-5297]", "values": [{"measurement": "Ki", "setting": "Histamine H3 receptor", "result": 25.1, "unit": "nM"}]}
{"smiles": "N[C@@H](Cc1ccccc1)C(=O)N[C@H]1C[C@@H]1c1c[nH]cn1", "values": [{"measurement": "Ki", "setting": "Histamine H3 receptor", "result": 20, "unit": "nM"}]}
{"smiles": "NCCc1c[nH]cn1.N[C@H](COCc1ccc(I)cc1)Cc1c[nH]cn1", "values": [{"measurement": "Antagonist activity", "setting": "[8]", "result": "Partial antagonist"}, {"measurement": "Antagonist activity", "setting": "[9]", "result": "Partial antagonist"}, {"measurement": "Antagonist activity", "setting": "[10]", "result": "Partial antagonist"}, {"measurement": "Antagonist activity", "setting": "[11]", "result": "Partial antagonist"}]}
{"smiles": "N[C@H](/C=C/[C@@H]1C[C@H]1c1c[nH]cn1)CC1CCCCC1", "values": [{"measurement": "Ki", "setting": "Histamine H3 receptor", "result": 0.398, "unit": "nM"}]}
{"smiles": "N[C@@H](Cc1ccccc1)C(=O)N[C@@H]1C[C@H]1c1c[nH]cn1", "values": [{"measurement": "pD2", "setting": "[1]", "result": 8.7}]}
{"smiles": "N=C(N)CCCc1c[nH]cn1", "values": [{"measurement": "pD2", "setting": "[1]", "result": 9}]}
{"smiles": "NCCc1c[nH]cn1.N[C@H](COCc1ccccc1)Cc1c[nH]cn1", "values": [{"measurement": "Antagonist activity", "setting": "[2]", "result": "Antagonist"}, {"measurement": "Antagonist activity", "setting": "[3]", "result": "Antagonist"}, {"measurement": "Antagonist activity", "setting": "[4]", "result": "Antagonist"}, {"measurement": "Antagonist activity", "setting": "[5]", "result": "Antagonist"}]}
{"smiles": "NCCc1c[nH]cn1", "values": [{"measurement": "Agonistic activity", "setting": "[7]", "result": "Agonist"}, {"measurement": "Agonistic activity", "setting": "[12]", "result": "Agonist"}, {"measurement": "pD2", "setting": "[1]", "result": 7.2}, {"measurement": "Agonist activity", "setting": "[13]", "result": "Agonist"}, {"measurement": "Antagonist activity", "setting": "[14]", "result": "Antagonist"}]}
{"smiles": "C[C@H](c1c[nH]cn1)[C@@H](C)N", "values": [{"measurement": "pD2", "setting": "[1]", "result": 8.5}]}
{"smiles": "NCCCCCc1c[nH]cn1", "values": [{"measurement": "Agonistic activity", "setting": "[15]", "result": "Agonist"}, {"measurement": "Agonistic activity", "setting": "[16]", "result": "Agonist"}]}
{"smiles": "CNCCc1cnc[nH]1", "values": [{"measurement": "pD2", "setting": "[1]", "result": 7.7}]}
{"smiles": "NCCc1c[nH]cn1.N[C@@H](COCc1ccc(I)cc1)Cc1c[nH]cn1", "values": [{"measurement": "Antagonist activity", "setting": "[17]", "result": "Partial antagonist"}, {"measurement": "Antagonist activity", "setting": "[3]", "result": "Antagonist"}, {"measurement": "Antagonist activity", "setting": "[18]", "result": "Partial agonist"}, {"measurement": "Antagonist activity", "setting": "[5]", "result": "Antagonist"}]}
{"smiles": "C[C@H](N)[C@@H](C)c1c[nH]cn1", "values": [{"measurement": "pD2", "setting": "[1]", "result": 6.5}]}
{"smiles": "N[C@H](COCc1ccc(Br)cc1)Cc1c[nH]cn1", "values": [{"measurement": "Agonistic activity", "setting": "[19]", "result": "Partial agonist"}, {"measurement": "Agonistic activity", "setting": "[20]", "result": "Partial agonist"}]}
{"smiles": "N[C@H](COCC1CCCCC1)Cc1c[nH]cn1", "values": [{"measurement": "Agonistic activity", "setting": "[7]", "result": "Agonist"}, {"measurement": "Agonistic activity", "setting": "[12]", "result": "Agonist"}]}
{"smiles": "N[C@H](/C=C\\[C@@H]1C[C@H]1c1c[nH]cn1)CC1CCCCC1", "values": [{"measurement": "Ki", "setting": "Histamine H3 receptor", "result": 100, "unit": "nM"}]}
{"smiles": "NCCc1c[nH]cn1.N[C@@H](COCc1ccccc1)Cc1c[nH]cn1", "values": [{"measurement": "Antagonist activity", "setting": "[2]", "result": "Antagonist"}, {"measurement": "Antagonist activity", "setting": "[3]", "result": "Antagonist"}, {"measurement": "Antagonist activity", "setting": "[4]", "result": "Antagonist"}, {"measurement": "Antagonist activity", "setting": "[5]", "result": "Antagonist"}]}
